# High-throughput results deposited in PubChem by several laboratories.
# The list is not random: actives were taken first. Their share in the collection is about 29%.
# CYP2C19 activ: increases human CYP2C19 enzyme activity | P33261 | recombinant CYP2C19, luciferin-H EGE luminescence; hits give high values; 0 = fully inhibited enzyme, 1 = untreated enzyme | activation factor at 5 µM | 96,000 tested, under 10 active | AID 1025;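 active = activation factor of at least 2 at 5 µM in the primary screen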;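 note: 0 = wells with 2.5 mM tranylcypromine and 1 = vehicle-only wells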
# tolC growth inh: growth inhibitors of E. coli BW25113 tolC mutant | OD615 | growth inhibition, % at 10 µM (by protocol) | actives 2.2% (n = 65,000) | AID 573;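 active = growth inhibition at or above a cutoff equal to the mean over every tested compound plus 3 SD, cut at about 60% in these data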;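 note: growth measured after 20 h incubation at 37 °C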
#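 System: E. coli ΔtolC::kan strain BW25113; Buffer or medium: LB broth supplemented with 50 µg/mL kanamycin; Compound: 10 µM final, single dose; Incubation: bacterial growth with compound for 20 h at 37 °C; Signal: A615 absorbance measurement; Evaluation: growth inhibition in percent.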
# Ecoli WT expand: E. coli BW25113 growth inhibition, expanded screen; growth inhibition, % at 100 µM; actives 0.15% (n = 98,000); OD600 absorbance; AID 710;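 active = growth inhibition above about 50% at one test dose, limit read from the data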;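 note: growth measured after 20 h incubation at 37 °C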
# CYP2C19 inh: blocks human cytochrome P450 2C19 | P33261 | CYP2C19 Supersomes, luciferin-H EGE luminescence, 30 min | inhibition, % at 5 µM | actives 21% (n = 96,000);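 active = CYP2C19 inhibition above a set limit at 5 µM in the primary screen, cut at about 50% in these data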;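 note: plate controls were negative control wells for no effect and 2.5 mM tranylcypromine positive control for full effect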
# CYP2C9 activ: CYP2C9 (human) activation; actives 1.4% (n = 96,000); recombinant CYP2C9, luciferin-H conversion, luminescence; hits give high values; factor 1 = untreated enzyme, 0 = blocked; activation factor at 5 µM;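 active = activation factor of 2 or more for CYP2C9 at a 5 µM dose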;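 note: 0 = sulfaphenazole-blocked wells and 1 = vehicle-only wells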
# Target sequence (P11712 whole entry, looked up): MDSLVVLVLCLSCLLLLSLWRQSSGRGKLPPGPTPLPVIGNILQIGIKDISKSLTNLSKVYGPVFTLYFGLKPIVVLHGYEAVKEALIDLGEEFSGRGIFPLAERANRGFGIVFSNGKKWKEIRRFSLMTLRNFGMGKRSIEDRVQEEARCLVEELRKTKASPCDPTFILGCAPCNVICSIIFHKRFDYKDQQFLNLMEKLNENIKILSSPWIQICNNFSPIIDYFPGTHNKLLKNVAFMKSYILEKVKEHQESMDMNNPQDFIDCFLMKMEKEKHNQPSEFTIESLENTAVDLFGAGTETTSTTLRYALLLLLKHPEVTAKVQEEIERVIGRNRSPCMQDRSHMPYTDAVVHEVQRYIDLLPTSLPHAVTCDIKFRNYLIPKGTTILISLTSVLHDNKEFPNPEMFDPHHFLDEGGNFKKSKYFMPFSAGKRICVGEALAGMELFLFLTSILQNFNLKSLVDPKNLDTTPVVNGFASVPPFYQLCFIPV
# CYP2C9 inhib: blocks human cytochrome P450 2C9 | CYP2C9 Supersomes, luciferin-H conversion, luminescence | inhibition, % at 5 µM | actives 20% (n = 96,000);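 active = blocking of liver enzyme CYP2C9 beyond about 50% at 5 µM, limit read from the data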
# * marks the source's active call; other numbers are inactive results; / = no result shown.
SMILES,CYP2C19 activ,tolC growth inh,Ecoli WT expand,CYP2C19 inh,CYP2C9 activ,CYP2C9 inhib
COc1ccc(-c2cc(C(=O)OC3CCOC3=O)c3ccccc3n2)cc1 (stereo unspecified),1,/,-4.0,3.8,0,96.2*
C#CC(CO)N(CCN(Cc1ccccc1)C(C#C)CO)Cc1ccccc1 (stereo unspecified),0,42.2,-6.0,100.0*,0.1,94.6*
O=C(Nc1cccc(F)c1)C1CCN(C(=O)Cc2ccccc2)CC1,0.9,0.3,3.0,13.0,0.9,9.8
O=C(NCc1cccnc1)c1cc(-c2ccco2)on1,0.9,-5.0,-10.0,8.9,0.7,33.7
CC(=O)Nc1ccc(N2C(C(C)=O)=NN(c3ccccc3)C2c2cccs2)cc1 (stereo unspecified),0.5,/,-6.0,47.0,0.6,44.4
CCCOc1ccc(-c2nnn(CC(=O)Nc3cccc(C(=O)OC)c3)n2)cc1,0.7,-20.3,/,32.7,0.1,91.7*
CCOC(=O)C1=CSC2=NS(=O)(=O)CCN12,1.1,-2.0,-2.0,-14.2,1,-4.6
Cc1ccc(S(=O)(=O)C2(C(=O)Nc3ccc4c(c3)OCO4)CC2)cc1,0.1,2.2,1.0,86.9*,0.2,83.1*
COc1ccc(S(=O)(=O)Nc2ccc(O)c3ccccc23)cc1,0,9.1,/,97.4*,0.3,67.1*
CCc1[nH]nc2c1C(c1cccc(OC(=O)N3CCOCC3)c1)C(C#N)=C(N)O2 (stereo unspecified),0.3,-18.4,8.0,70.3*,0.6,37.4
CC(C)CC(NS(=O)(=O)c1ccc2c(c1)oc(=O)n2C)C(=O)NCc1cccnc1 (stereo unspecified),0.5,-8.3,-1.0,53.4*,1,-2.4
C#CCn1c(S(=O)(=O)Cc2ccccc2Cl)nc(-c2ccccc2)c1-c1ccccc1,0.9,/,-10.0,12.6,1,-4.6
COc1cccc(-n2cnc3scc(-c4cccs4)c3c2=O)c1,0.5,26.2,-9.0,48.8,0.2,79.2*
Cn1c(=O)[nH]c(=O)c2c1nc(N1CCOCC1)n2CCSc1nc2ccccc2[nH]1,1.2,/,-2.0,-21.6,1.1,-6.0
CCN(CC)c1ccc(NC(=O)/C=C/c2cc(Br)ccc2OC)cc1,0.7,/,-22.0,29.6,2.2*,-120.5
O=C(Oc1ccc(Cl)cc1N1C(=O)CCC1=O)c1ccco1,0.9,-16.0,2.0,10.9,0.9,6.3
c1ccc2[nH]c(CSc3nc4ccccc4s3)nc2c1,0,/,30.0,98.3*,0.5,52.9*
Cc1ccc(CCC2C3=C(CCCC3=O)OC3=C2C(=O)CCC3)cc1,0,/,3.0,95.3*,0.2,75.1*
c1ccc(-c2nc(CSc3nnnn3-c3ccccc3)cs2)cc1,0,54.6,-7.0,97.1*,0.5,50.5*
O=C(Cn1nc(C(F)(F)F)c2c1CCCC2)Nc1ccc2c(c1)OCO2,0.1,3.9,-18.0,86.7*,0.5,53.3*
COc1ccc(-c2nc(NC(=O)Cn3ccc(C(F)(F)F)n3)sc2C)cc1,0.4,/,3.0,57.4*,0.6,39.8
O=S(=O)(c1cccs1)N1CCN(CC(O)COc2cccc(Br)c2)CC1 (stereo unspecified),0.7,/,0.0,32.7,0.6,36.8
CCC(C)SCc1nc2ccccc2[nH]1 (stereo unspecified),0.1,-4.9,13.0,93.1*,0.6,36.1
CCC(=O)Nc1ccc(S(=O)(=O)NCCc2ccccc2)cc1,0.2,/,4.0,75.3*,0.6,35.4
O=C(Cn1nnc(-c2ccncc2)n1)N1CCc2ccccc21,0.8,-8.1,-19.0,24.3,0.3,69.9*
SMILES,CYP2C19 activ,tolC growth inh,Ecoli WT expand,CYP2C19 inh,CYP2C9 activ,CYP2C9 inhib
CCOC(=O)c1cc(-c2ccccc2)sc1NC(=O)CC(C)C,0.7,/,7.0,26.2,0.9,8.0
CC(C)CCn1c(CN2CC(C)OC(C)C2)nc2c1c(=O)n(C)c(=O)n2C (stereo unspecified),/,-0.3,/,/,/,/
CCCn1c(SCc2ccccc2)nc2c1c(=O)[nH]c(=O)n2C,0.8,10.3,-16.0,23.6,1.1,-9.2
CCCCCCCCCCS(=O)(=O)N/N=C/c1ccc([N+](=O)[O-])cc1,0.7,/,-11.0,28.9,0.6,35.8
CC(C)NC(=O)C(Sc1ccccc1)c1ccccc1 (stereo unspecified),0,/,-8.0,96.3*,0.4,62.1*
CS(=O)(=O)N1CCN(c2ccccc2NC(=O)c2ccco2)CC1,0.8,/,2.0,15.6,0.9,10.6
O=C(C1CCCN(c2nnc(-n3cccc3)s2)C1)N1CCN(c2ccccc2)CC1 (stereo unspecified),0.3,0.0,-9.0,67.9*,0.5,48.6
O=C1CSC(c2ccccc2)N1CC12CC3CC(CC(O)(C3)C1)C2 (stereo unspecified),0.8,9.8,5.0,24.5,1.1,-12.5
O=C(CSc1nc2cc(Cl)ccc2o1)N1CCOCC1,0.6,-2.0,5.0,40.1,0.7,26.2
O=C(CSc1nnc(Cn2c(=O)sc3ccccc32)n1-c1ccccc1)NCc1ccco1,/,5.0,-1.0,/,/,/
COc1ccc(-n2c(N)c(Br)c(=O)[nH]c2=O)cc1,1,-16.2,3.0,-3.3,1,3.5
CC1=C(C(=O)OC(C)C)C(c2cccs2)n2ncnc2N1 (stereo unspecified),0.7,7.6,-7.0,27.0,0.9,11.3
COc1ccc(C2/C(=C(/O)c3ccc(F)cc3)C(=O)C(=O)N2CCCN(C)C)cc1 (stereo unspecified),/,0.3,/,/,/,/
O=C(NCc1cccnc1)c1noc2c1CCCCC2,0.1,-1.8,1.0,90.4*,1,0.4
O=C(OCc1ccccc1)C1=[N+]([O-])OC(C(=O)OCc2ccccc2)C1c1c[nH]c2ccccc12 (stereo unspecified),0.2,/,-5.0,83.7*,0,95.9*
Cc1ccc(C(=O)Nc2nc(=O)n(C(=O)c3ccccc3Cl)s2)cc1,0.3,/,-3.0,65.7*,0.1,93.5*
O=C(CCN1C(=O)c2ccccc2C1=O)Nc1ccc2c(c1)OCCO2,0.9,-8.9,-3.0,6.0,0.9,12.2
O=C(CSc1nnc(-c2ccc(Cl)cc2)n1Cc1ccco1)c1cccs1,0.9,15.4,3.0,7.2,0.5,54.7*
CCCCCCCC(=O)N/N=C/c1cccnc1,0.6,/,4.0,38.9,0.7,27.2
CC(=O)N1CCCc2cc(S(=O)(=O)N3CCc4ccccc4C3)ccc21,0.3,23.2,1.0,74.4*,1,-4.3
CC1Cc2ccccc2N1C(=O)COC(=O)c1cccnc1Cl (stereo unspecified),0.5,/,0.0,53.1*,1,3.5
CCOC(=O)CSc1nc2ccc(NC(C)=O)cc2s1,0.4,-15.2,6.0,56.7*,0.3,72.4*
Cc1cccc(C)c1NC1=NC2(CCCCC2)N=C(N)N1,1.1,-0.6,-6.0,-6.3,1,-0.6
